Results as given in ChEMBL document CHEMBL4004786, “Nanomolar Antimalarial Agents against Chloroquine-Resistant Plasmodium falciparum from Medicinal Plants and Their Structure-Activity Relationships” (J Nat Prod, 2017).

Key:
Plasmodium falciparum = assay: Antimalarial activity against chloroquine-resistant Plasmodium falciparum Dd2 assessed as parasite growth inhibition after 72 hrs by SYBR Green 1 assay; assay type: functional; settings: Dd2, 72 h
Method in brief: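 Viability was read by SYBR Green I DNA quantitation and normalized to DMSO-treated untreated controls. IC50 came from nonlinear regression, averaging at least three independent experiments run in triplicate, with standard deviations.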

[1] = Selectivity index, ratio of IC50 for human WI38 cells to IC50 for chloroquine-resistant Plasmodium falciparum Dd2; assay type: toxicity; settings: read-out: Ratio IC50
WI-38 = assay: Cytotoxicity against human WI38 cells after 24 hrs by resazurin assay; settings: WI-38, 24 h

SMILES	IC50 (Plasmodium falciparum) [µM]	selectivity ratio [1]	IC50 (WI-38) [µM]
C/C=C(\C)C(=O)OC[C@]1(O)[C@H]2C[C@H]2[C@]2(C)[C@@H]3CC4=C5[C@H](/C(=C(/C)C(=O)OC)C(=O)[C@H](O)[C@@]5(C)[C@@H]5C[C@H]45)[C@@]34OC(=O)C(COC(C)=O)=C4C[C@@H]12	0.013	12	0.16
COC(=O)CCC(=O)OCC1=C2C[C@H]3[C@](O)(COC(=O)/C=C(\C)C=O)[C@H]4C[C@H]4[C@]3(C)[C@@H]3CC4=C5[C@H](/C(=C(\C)C(=O)OC)C(=O)[C@H](O)[C@@]5(C)[C@@H]5C[C@H]45)[C@]23OC1=O	0.0052	1700	8.84
COC(=O)CCC(=O)OCC1=C2C[C@H]3[C@](O)(COC(=O)/C=C(\C)CO)[C@H]4C[C@H]4[C@]3(C)[C@@H]3CC4=C5[C@H](/C(=C(\C)C(=O)OC)C(=O)[C@H](O)[C@@]5(C)[C@@H]5C[C@H]45)[C@]23OC1=O	0.0011	4900	5.39
C/C=C(\C)C(=O)OC[C@]1(O)[C@H]2CC3=C(CO)C(=O)O[C@@]34[C@@H]3C5=C(C[C@H]4[C@@]2(C)[C@@H]2C[C@@H]21)[C@H]1C[C@H]1[C@]5(C)[C@@H](O)C(=O)/C3=C(\C)C(=O)OC	0.021	37	0.77
COC(=O)CCC(=O)OCC1=C2C[C@H]3[C@](O)(COC(=O)/C=C(\C)CO)[C@H]4C[C@H]4[C@]3(C)[C@@H]3C[C@@]4(OO)C5=C(/C(=C(\C)C(=O)OC)C(=O)[C@H](O)[C@@]5(C)[C@@H]5C[C@@H]54)[C@]23OC1=O	0.043		> 100
COC(=O)/C(C)=C1\C(=O)[C@H](O)[C@]2(C)C3=C(C[C@@H]4[C@]5(OC(=O)C(C)=C5C[C@H]5[C@](O)(COC(=O)/C=C(\C)CO)[C@H]6C[C@H]6[C@]45C)[C@H]31)[C@H]1C[C@H]12	0.096	46	4.45
COC(=O)/C(C)=C1\C(=O)[C@H](O)[C@]2(C)C3=C(C[C@@H]4[C@]5(OC(=O)C(COC(=O)C[C@H](O)C(=O)OC)=C5C[C@H]5[C@](O)(COC(=O)/C(C)=C/CO)[C@H]6C[C@H]6[C@]45C)[C@H]31)[C@H]1C[C@H]12	0.0072	561	4.04
COC(=O)/C(C)=C1\C(=O)[C@H](O)[C@]2(C)C3=C(C[C@@H]4[C@]5(OC(=O)C(CO)=C5C[C@H]5[C@](O)(COC(C)=O)[C@H]6C[C@H]6[C@]45C)[C@H]31)[C@H]1C[C@H]12	0.1	100	10
COC(=O)CCC(=O)OC/C(C)=C/C(=O)OC[C@]1(O)[C@H]2C[C@H]2[C@]2(C)[C@@H]3CC4=C5[C@H](/C(=C(\C)C(=O)OC)C(=O)[C@H](O)[C@@]5(C)[C@@H]5C[C@H]45)[C@@]34OC(=O)C(CO)=C4C[C@@H]12	0.019	163	3.09
COC(=O)/C(C)=C1/C(=O)[C@H](O)[C@]2(C)C3=C(C[C@@H]4[C@]5(OC(=O)C6=C5C[C@H]5[C@](O)(COC(=O)/C=C(\C)COC(=O)CCC(=O)OC6)[C@H]6C[C@H]6[C@]45C)[C@H]31)[C@H]1C[C@H]12	0.046	27	1.24
C=C1C(=O)O[C@]23C4=C5C(=O)[C@H](O)[C@]6(C)C4=C(C[C@H]2[C@]2(C)C(C[C@]13[C@]5(C)C(=O)OC)[C@](O)(COC(=O)/C(C)=C/COC(=O)CCC(=O)OC)[C@H]1C[C@H]12)[C@H]1C[C@H]16 (some centres not stated)	0.099	157	15.5
COC(=O)/C(C)=C1\C(=O)[C@H](O)[C@]2(C)C3=C(C[C@@H]4[C@]5(OC(=O)C6=C5C[C@H]5[C@](O)(COC(=O)/C(C)=C/COC(=O)[C@@H](O)CC(=O)OC6)[C@H]6C[C@H]6[C@]45C)[C@H]31)[C@H]1C[C@H]12	0.013	134	1.74
COC(=O)CCC(=O)OC/C(C)=C/C(=O)OC[C@]1(O)[C@H]2C[C@H]2[C@]2(C)[C@@H]3C[C@@]4(OO)C5=C(/C(=C(\C)C(=O)OC)C(=O)[C@H](O)[C@@]5(C)[C@@H]5C[C@@H]54)[C@@]34OC(=O)C(CO)=C4C[C@@H]12	0.03	18	0.53
COC(=O)/C(C)=C1\C(=O)[C@H](O)[C@]2(C)C3=C(C[C@@H]4[C@]5(OC(=O)C(CO)=C5C[C@H]5[C@](O)(COC(=O)/C(C)=C/CO)[C@H]6C[C@H]6[C@]45C)[C@H]31)[C@H]1C[C@H]12 [SARCANDROLIDE B]	0.265		
C/C=C(\C)C(=O)OC[C@]1(O)[C@H]2C[C@H]2[C@]2(C)[C@@H]3C[C@@]4(O)C5=C(C6=C(C)C(=O)O[C@]6(O)[C@H](O)[C@@]5(C)[C@@H]5C[C@@H]54)[C@@]34OC(=O)C(COC(C)=O)=C4C[C@@H]12 [SARCANDROLIDE D]	> 25		
C/C=C(\C)C(=O)OC[C@]1(O)[C@H]2C[C@H]2[C@]2(C)[C@@H]3C[C@@]4(O)C5=C(/C(=C(\C)C(=O)OC)C(=O)[C@H](O)[C@@]5(C)[C@@H]5C[C@@H]54)[C@@]34OC(=O)C(COC(C)=O)=C4C[C@@H]12 [SARCANDROLIDE E]	> 25		
COC(=O)/C(C)=C1\C(=O)[C@H](O)[C@]2(C)C3=C(C[C@@H]4[C@]5(OC(=O)C6=C5C[C@H]5[C@](O)(COC(=O)/C(C)=C/COC(=O)CCC(=O)OC6)[C@H]6C[C@H]6[C@]45C)[C@H]31)[C@H]1C[C@H]12 [SHIZUKAOL B]	0.027	619	16.7
COC(=O)/C(C)=C1\C(=O)[C@H](O)[C@]2(C)C3=C(C[C@@H]4[C@]5(OC(=O)C6=C5C[C@H]5[C@](O)(COC(=O)/C=C(\C)COC(=O)CCC(=O)OC6)[C@H]6C[C@H]6[C@]45C)[C@H]31)[C@H]1C[C@H]12 [SHIZUKAOL F]	0.011	21	0.23
